Source: ChEMBL document CHEMBL4316604, “Discovery of Isaindigotone Derivatives as Novel Bloom's Syndrome Protein (BLM) Helicase Inhibitors That Disrupt the BLM/DNA Interactions and Regulate the Homologous Recombination Repair” (J Med Chem, 2019)
The source made the active and inactive calls. The rule behind the calls is not given here.

Tests used:
HCT-116 [1] = experiment: Induction of apoptosis in human HCT116 cells assessed as up-regulation of CHK2 phosphorylation up to 2 uM after 24 hrs by Western blot analysis
HCT-116 [2] = experiment: Induction of apoptosis in human HCT116 cells assessed as increase in cleaved caspase 7 expression at 2 uM after 48 hrs by Western blot analysis; assay type: functional, cell-based
Procedure, shortened: (§1)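 HCT116 cells treated with ligand (DNA-damage proteins 24 h, apoptosis proteins 48 h), lysed in RIPA at 4 °C. 40 μg protein per lane resolved by SDS-PAGE, blotted to PVDF, probed with damage and apoptosis antibody panels; β-actin loading control; chemiluminescent detection.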

HCT-116 [3] = experiment: Chemosensitization activity in human HCT116 cells assessed as cisplatin-induced antiproliferative activity at 1.25 uM in presence of cisplatin after 24 hrs by MTT assay (reference value: 15.4%); assay type: functional
[4] = biological target: T1, RecQ-like DNA helicase BLM (Homo sapiens, UniProt P54132); experiment: Inhibition of BLM in human HCT116 cells assessed as increase in gamma-H2AX expression at half IC50 concentration after 24 hrs by Western blot analysis
T1 sequence (P54132 whole entry): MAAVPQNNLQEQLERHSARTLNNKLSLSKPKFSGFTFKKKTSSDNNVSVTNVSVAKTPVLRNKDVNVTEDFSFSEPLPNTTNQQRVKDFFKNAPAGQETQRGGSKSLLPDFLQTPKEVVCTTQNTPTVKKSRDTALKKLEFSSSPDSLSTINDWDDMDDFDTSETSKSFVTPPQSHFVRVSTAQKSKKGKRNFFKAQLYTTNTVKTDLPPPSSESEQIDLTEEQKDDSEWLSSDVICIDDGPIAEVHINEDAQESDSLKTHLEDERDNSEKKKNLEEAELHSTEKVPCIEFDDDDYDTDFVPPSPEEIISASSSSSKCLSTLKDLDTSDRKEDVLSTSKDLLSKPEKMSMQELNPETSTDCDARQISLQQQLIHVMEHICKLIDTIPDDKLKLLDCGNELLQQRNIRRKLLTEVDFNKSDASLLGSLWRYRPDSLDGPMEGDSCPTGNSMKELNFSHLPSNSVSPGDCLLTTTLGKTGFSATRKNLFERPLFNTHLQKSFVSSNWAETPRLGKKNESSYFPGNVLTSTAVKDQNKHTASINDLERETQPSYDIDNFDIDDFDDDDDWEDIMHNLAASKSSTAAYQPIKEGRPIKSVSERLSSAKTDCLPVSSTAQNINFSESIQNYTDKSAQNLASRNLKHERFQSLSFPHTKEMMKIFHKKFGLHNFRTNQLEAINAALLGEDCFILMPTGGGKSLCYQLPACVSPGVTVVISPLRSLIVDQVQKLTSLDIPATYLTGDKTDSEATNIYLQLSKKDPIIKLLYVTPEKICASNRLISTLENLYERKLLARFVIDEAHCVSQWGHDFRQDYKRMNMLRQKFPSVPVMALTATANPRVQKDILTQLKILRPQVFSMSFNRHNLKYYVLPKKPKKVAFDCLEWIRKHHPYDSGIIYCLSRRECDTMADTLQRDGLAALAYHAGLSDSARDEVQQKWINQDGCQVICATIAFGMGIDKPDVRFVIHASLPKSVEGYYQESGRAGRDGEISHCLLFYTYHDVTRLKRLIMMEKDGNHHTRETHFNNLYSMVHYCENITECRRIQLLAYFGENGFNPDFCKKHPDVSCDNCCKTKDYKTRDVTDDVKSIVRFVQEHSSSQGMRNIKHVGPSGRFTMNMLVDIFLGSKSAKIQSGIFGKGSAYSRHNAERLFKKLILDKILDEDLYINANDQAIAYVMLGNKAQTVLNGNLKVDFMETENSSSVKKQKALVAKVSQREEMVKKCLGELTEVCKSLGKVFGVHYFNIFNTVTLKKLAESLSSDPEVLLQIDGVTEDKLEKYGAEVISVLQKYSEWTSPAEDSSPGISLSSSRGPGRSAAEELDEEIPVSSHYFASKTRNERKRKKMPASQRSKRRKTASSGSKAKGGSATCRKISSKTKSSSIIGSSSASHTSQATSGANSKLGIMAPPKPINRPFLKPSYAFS

HCT-116 [5] = experiment: Induction of apoptosis in human HCT116 cells assessed as increase in cleaved caspase 3 expression at 2 uM after 48 hrs by Western blot analysis; assay type: functional, cell-based
Procedure, shortened: as §1

HCT-116 [6] = experiment: Chemosensitization activity in human HCT116 cells assessed as RI-I-induced antiproliferative activity at 1.25 uM in presence of RI-I after 24 hrs by MTT assay; assay type: functional, cell-based
[7] = biological target: RecQ-like DNA helicase BLM (Homo sapiens, UniProt P54132, Y995A); experiment: Binding affinity to His-tagged BLM Y995A mutant (unknown origin) expressed in Escherichia coli BL21 (DE3) by ITC assay
Sequence of RecQ-like DNA helicase BLM (Homo sapiens, UniProt P54132, Y995A) (P54132 whole entry Y995A): as the sequence (P54132 whole entry) above, with Y995A counted along it
Procedure, shortened: (§2)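 ITC at 25 °C in 2 mM MgCl2, 10 mM KH2PO4, pH 7.5: ligand (0.6 mM, syringe) titrated in 10 μL injections, 300 s apart, into BLM642-1296 wild-type or point mutant, or DNA (0.04 mM, cell). His-tagged BLM from E. coli BL21(DE3), induced with […] at 16 °C for 24 h. Heats integrated, fitted to 1:1 model for KD.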

[8] = biological target: T1, RecQ-like DNA helicase BLM; experiment: Inhibition of 5'-biotin labeled duplex forked-DNA binding to BLM (unknown origin) assessed as increase in unbound DNA levels after 1 hr by ELISA
Procedure, shortened: (§3)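 Biotinylated forked DNA (50 nM) immobilised on streptavidin plates overnight at 4 °C. BLM or mutant (100 nM final) premixed with serially halved ligand in 3% BSA blocking buffer, ≤1% DMSO, 1 h on ice. Applied to the blocked plate for 1 h at 37 °C. Bound BLM detected with anti-BLM and HRP secondary, TMB, A450; Hill fit.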

[9] = biological target: T1, RecQ-like DNA helicase BLM; experiment: Inhibition of BLM in human HCT116 cells assessed as induction of RAD51 recruitment to DSB sites on chromosomes at 0.5 to 1 uM after 48 hrs by ChIP assay; assay type: cell-based
Procedure, shortened: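 HCT116 cells co-transfected with HRR(−) reporter DSB model (or chromosomal I-SceI DSBs) and I-SceI; after 24 h given 0–2 μM ligand for 24 h. Crosslinked in 1% formaldehyde, chromatin digested by micrococcal nuclease to 0.2–0.5 kb, IP with anti-BLM or anti-RAD51 (IgG control). qPCR at DSB sites, normalised to untreated; triplicate.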

DNA = experiment: Binding affinity to DNA (unknown origin) up to 2 molar ratio by ITC; assay type: nucleic-acid assay
Procedure, shortened: as §2

[10] = tested on: RecQ-like DNA helicase BLM (Homo sapiens), P54132 [Y995A]; experiment: Inhibition of His-tagged BLM Y995A mutant (unknown origin) binding to DNA assessed as effect on unbound DNA
Sequence of RecQ-like DNA helicase BLM (Homo sapiens), P54132 [Y995A] (P54132 whole entry Y995A, the tested form may be a part): as the sequence (P54132 whole entry) above, with Y995A counted along it
Procedure, shortened: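 Truncated His-tagged BLM (residues 642-1296) mutant expressed in E. coli BL21(DE3). ELISA with 5′-biotin forked DNA (50 nM) immobilized on streptavidin plates at 4 °C overnight. BLM at 100 nM final was premixed with half-diluted compound (≤1% DMSO) on ice for 1 h, then added at 37 °C for 1 h. Bound BLM was detected with anti-BLM/HRP-TMB at A450; curves were Hill-fitted.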

[11] = biological target: RecQ-like DNA helicase BLM (Homo sapiens, UniProt P54132, E1143A); experiment: Binding affinity to His-tagged BLM E1143A mutant (unknown origin) expressed in Escherichia coli BL21 (DE3) by ITC assay
Sequence of RecQ-like DNA helicase BLM (Homo sapiens, UniProt P54132, E1143A) (P54132 whole entry E1143A): as the sequence (P54132 whole entry) above, with E1143A counted along it
Procedure, shortened: as §2

HCT-116 [12] = experiment: Chemosensitization activity in human HCT116 cells assessed as cisplatin-induced antiproliferative activity at 1.25 uM in presence of cisplatin and BLM siRNA after 24 hrs by MTT assay (reference value: 15.4%); assay type: functional, cell-based
[13] = biological target: T1, RecQ-like DNA helicase BLM; experiment: Inhibition of BLM in human HCT116 cells assessed as DNA damage by measuring gammaH2AX up to 2 uM after 48 hrs by […]; assay type: cell-based
[14] = biological target: T1, RecQ-like DNA helicase BLM; experiment: Inhibition of 5'-biotin labeled duplex forked-DNA binding to BLM (unknown origin) assessed as increase in unbound DNA levels at 0.5 to 1 uM after 1 hr by filter-binding assay
Procedure, shortened: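 BLM (100 nM) preincubated with 0.5 or 1.0 μM ligand for 1 h at 37 °C, then mixed with 8 nM biotinylated duplex forked DNA. Vacuum-filtered through nitrocellulose over nylon membranes; DNA UV-crosslinked and detected by chemiluminescence. Dot grey levels give bound (upper) vs free (lower) DNA, relative to total.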

[15] = biological target: RecQ-like DNA helicase BLM (Homo sapiens, UniProt P54132, M1111A); experiment: Binding affinity to His-tagged BLM M1111A mutant (unknown origin) expressed in Escherichia coli BL21 (DE3) by ITC assay
Sequence of RecQ-like DNA helicase BLM (Homo sapiens, UniProt P54132, M1111A) (P54132 whole entry M1111A): as the sequence (P54132 whole entry) above, with M1111A counted along it
Procedure, shortened: as §2

[16] = biological target: T1, RecQ-like DNA helicase BLM; experiment: Inhibition of BLM in human HCT116 cells assessed as induction of HRR up-regulation at 1 uM after 24 hrs in presence of siRNA by GFP-based flow cytometry; assay type: cell-based
Procedure, shortened: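 HCT116 cells (2×10^5) co-transfected with DR-GFP HRR reporter and I-SceI plasmid; 24 h later treated with 0–2 μM ligand (reference 0–50 μM); BLM siRNA knockdown where stated. GFP-positive cells counted by flow cytometry and normalised to untreated; triplicate, mean ± SD.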

HCT-116 [17] = experiment: Induction of apoptosis in human HCT116 cells assessed as up-regulation of ATR phosphorylation up to 2 uM after 24 hrs by Western blot analysis
[18] = biological target: RecQ-like DNA helicase BLM (Homo sapiens, UniProt P54132, I1168A); experiment: Binding affinity to His-tagged BLM I1168A mutant (unknown origin) expressed in Escherichia coli BL21 (DE3) by ITC assay
Sequence of RecQ-like DNA helicase BLM (Homo sapiens, UniProt P54132, I1168A) (P54132 whole entry I1168A): as the sequence (P54132 whole entry) above, with I1168A counted along it
Procedure, shortened: as §2

[19] = tested on: RecQ-like DNA helicase BLM (Homo sapiens), P54132 [I1168A]; experiment: Inhibition of His-tagged BLM I1168A mutant (unknown origin) binding to DNA assessed as effect on unbound DNA
Sequence of RecQ-like DNA helicase BLM (Homo sapiens), P54132 [I1168A] (P54132 whole entry I1168A): as the sequence (P54132 whole entry) above, with I1168A counted along it
Procedure, shortened: as §3

CCN(CC)CCCNc1cc2nc3n(c(=O)c2cc1F)CC/C3=C\c1ccc(C(C)C)cc1
Activity (HCT-116 [1]): Dose-dependent effect | Activity (HCT-116 [2]): Active | Activity (HCT-116 [3]): 71.2% | inhibition [4]: Active | Activity (HCT-116 [5]): Active | Activity (HCT-116 [6]): Active | Kd [7]: 5 µM | IC50 [8]: 3.95 µM | inhibition [8]: Dose-dependent effect | inhibition [9]: Active | Activity (DNA): inactive | inhibition [10]: inactive | Kd [11]: 6 µM | Activity (HCT-116 [12]): Active | inhibition [13]: Active | inhibition [14]: Active | Kd [15]: 4.9 µM | inhibition [16]: Active | Activity (HCT-116 [17]): Active | Kd [18]: 6.5 µM | inhibition [19]: inactive
